Measured values as given in ChEMBL document CHEMBL1142136, “Contribution of target gene mutations and efflux to decreased susceptibility of Salmonella enterica serovar typhimurium to fluoroquinolones and other antimicrobials” (2007).
≈ marks a conversion by molar mass, not a printed value.

What was measured:
Type in all cases: functional, Salmonella enterica subsp. enterica serovar Typhimurium
[1] = test system: Salmonella typhimurium; experiment: Antimicrobial activity against Salmonella enterica serovar Typhimurium CHS14 gyrA+ with GyrA D87G mutation
Outline: (§1)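 MICs measured by broth microdilution on the Sensititre automated system and interpreted by CLSI broth microdilution standards. Ciprofloxacin was also tested by agar dilution, widening the range to 0.0075–128 μg/ml. Quality control strains were E. coli ATCC 25922 and 35218, E. faecalis ATCC 29212, S. aureus ATCC 29213 and P. aeruginosa ATCC 27853.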

[2] = test system: Salmonella typhimurium; experiment: Antimicrobial activity against Salmonella enterica serovar Typhimurium CHS38 with GyrA D87G mutation; outline: as §1
[3] = test system: Salmonella typhimurium; experiment: Antimicrobial activity against Salmonella enterica serovar Typhimurium CHS38 acrAB::Kan with GyrA D87G mutation; outline: as §1
[4] = test system: Salmonella typhimurium; experiment: Antimicrobial activity against Salmonella enterica serovar Typhimurium CHS18 with GyrA S38F mutation; outline: as §1
[5] = test system: Salmonella typhimurium; experiment: Antimicrobial activity against Salmonella enterica serovar Typhimurium CS3 with GyrA S83F, D87N, ParC S80I mutation; outline: as §1
[6] = test system: Salmonella typhimurium; experiment: Antimicrobial activity against Salmonella enterica serovar Typhimurium S21; outline: as §1
[7] = test system: Salmonella typhimurium; experiment: Antimicrobial activity against Salmonella enterica serovar Typhimurium CS3 acrAB::Kan with GyrA S83F, D87N, ParC S80I mutation; outline: as §1
[8] = test system: Salmonella typhimurium; experiment: Antimicrobial activity against Salmonella enterica serovar Typhimurium CHS18 gyrA+ with GyrA S38F mutation; outline: as §1
[9] = test system: Salmonella typhimurium; experiment: Antimicrobial activity against Salmonella enterica serovar Typhimurium S21 tolC::Kan
Outline: (§2)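 MICs by automated broth microdilution panels, interpreted to CLSI broth microdilution standards. Ciprofloxacin additionally tested by agar dilution across 0.0075 to 128 μg/ml. Quality control strains: E. coli ATCC 25922 and 35218, Enterococcus faecalis ATCC 29212, S. aureus ATCC 29213, P. aeruginosa ATCC 27853. Test strains are kanamycin-marked deletion mutants of ground-beef isolate S21.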

[10] = test system: Salmonella typhimurium; experiment: Antimicrobial activity against Salmonella enterica serovar Typhimurium CHS14 tolC::Kan with GyrA D87G mutant; outline: as §1
[11] = test system: Salmonella typhimurium; experiment: Antimicrobial activity against Salmonella enterica serovar Typhimurium CHS14 acrAB::Kan with GyrA D87G mutation; outline: as §1
[12] = test system: Salmonella typhimurium; experiment: Antimicrobial activity against Salmonella enterica serovar Typhimurium CS1 gyrA+ with GyrA S83F, D87N, ParC S80I mutation; outline: as §1
[13] = test system: Salmonella typhimurium; experiment: Antimicrobial activity against Salmonella enterica serovar Typhimurium CS9 gyrA+ with GyrA S83F, D87N, ParC S80I mutation; outline: as §1
[14] = test system: Salmonella typhimurium; experiment: Antimicrobial activity against Salmonella enterica serovar Typhimurium CS9 acrAB::Kan with GyrA S83F, D87N, ParC S80I mutation; outline: as §1
[15] = test system: Salmonella typhimurium; experiment: Antimicrobial activity against Salmonella enterica serovar Typhimurium S21-1 gyrA+; outline: as §1
[16] = test system: Salmonella typhimurium; experiment: Antimicrobial activity against Salmonella enterica serovar Typhimurium CS3 tolC::Kan with GyrA S83F, D87N, parC S80I mutation; outline: as §1
[17] = test system: Salmonella typhimurium; experiment: Antimicrobial activity against Salmonella enterica serovar Typhimurium CS1 tolC::Kan with GyrA S83F, D87N, ParC S80I mutation; outline: as §1
[18] = test system: Salmonella typhimurium; experiment: Antimicrobial activity against Salmonella enterica serovar Typhimurium CS9 with GyrA S83F, D87N, ParC S80I mutation; outline: as §1
[19] = test system: Salmonella typhimurium; experiment: Antimicrobial activity against Salmonella enterica serovar Typhimurium S21-4 tolC::Kan with GyrA S83F, ParC S80I mutation; outline: as §1
[20] = test system: Salmonella typhimurium; experiment: Antimicrobial activity against Salmonella enterica serovar Typhimurium CHS18 acrAB::Kan with GyrA S38F mutation; outline: as §1
[21] = test system: Salmonella typhimurium; experiment: Antimicrobial activity against Salmonella enterica serovar Typhimurium S21 gyrA+; outline: as §1
[22] = test system: Salmonella typhimurium; experiment: Antimicrobial activity against Salmonella enterica serovar Typhimurium CS3 gyrA+ with GyrA S83F, D87N, ParC S80I mutation; outline: as §1
[23] = test system: Salmonella typhimurium; experiment: Antimicrobial activity against Salmonella enterica serovar Typhimurium CHS18 tolC::Kan with GyrA S38F mutation; outline: as §1
[24] = test system: Salmonella typhimurium; experiment: Antimicrobial activity against Salmonella enterica serovar Typhimurium CS1 acrAB::Kan with GyrA S83F, D87N, ParC S80I mutation; outline: as §1
[25] = test system: Salmonella typhimurium; experiment: Antimicrobial activity against Salmonella enterica serovar Typhimurium CS1 with GyrA S83F, D87N, ParC S80I mutation; outline: as §1
[26] = test system: Salmonella typhimurium; experiment: Antimicrobial activity against Salmonella enterica serovar Typhimurium CHS38 gyrA+ with GyrA D87G mutation; outline: as §1
[27] = test system: Salmonella typhimurium; experiment: Antimicrobial activity against Salmonella enterica serovar Typhimurium CHS14 with GyrA D87G mutation; outline: as §1
[28] = test system: Salmonella typhimurium; experiment: Antimicrobial activity against Salmonella enterica serovar Typhimurium CHS38 tolC::Kan with GyrA D87G mutation; outline: as §1
[29] = test system: Salmonella typhimurium; experiment: Antimicrobial activity against Salmonella enterica serovar Typhimurium CS9 tolC::Kan with GyrA S83F, D87N, ParC S80I mutation; outline: as §1
[30] = test system: Salmonella typhimurium; experiment: Antimicrobial activity against Salmonella enterica serovar Typhimurium S21 acrAB::Kan; outline: as §2
[31] = test system: Salmonella typhimurium; experiment: Antimicrobial activity against Salmonella enterica serovar Typhimurium S21-4 acrAB::Kan with GyrA S83F, ParC S80I mutation; outline: as §1
[32] = test system: Salmonella typhimurium; experiment: Antimicrobial activity against Salmonella enterica serovar Typhimurium S21-2 with GyrA S83F, ParC S80I mutation; outline: as §1
[33] = test system: Salmonella typhimurium; experiment: Antimicrobial activity against Salmonella enterica serovar Typhimurium S21-3 gyrA+ with ParC S80I mutation; outline: as §1
[34] = test system: Salmonella typhimurium; experiment: Antimicrobial activity against Salmonella enterica serovar Typhimurium S21-3 with GyrA S83F, ParC S80I mutation; outline: as §1
[35] = test system: Salmonella typhimurium; experiment: Antimicrobial activity against Salmonella enterica serovar Typhimurium S21-2 gyrA+ with ParC S80I mutation; outline: as §1
[36] = test system: Salmonella typhimurium; experiment: Antimicrobial activity against Salmonella enterica serovar Typhimurium S21-4 with GyrA S83F, ParC S80I mutation; outline: as §1
[37] = test system: Salmonella typhimurium; experiment: Antimicrobial activity against Salmonella enterica serovar Typhimurium S21-4 gyrA+ with ParC S80I mutation; outline: as §1
[38] = test system: Salmonella typhimurium; experiment: Antimicrobial activity against Salmonella enterica serovar Typhimurium S21-1 GyrA S83F mutant; outline: as §1

SMILES	MIC [1]	MIC [2]	MIC [3]	MIC [4]	MIC [5]	MIC [6]	MIC [7]	MIC [8]	MIC [9]	MIC [10]	MIC [11]	MIC [12]	MIC [13]	MIC [14]	MIC [15]	MIC [16]	MIC [17]	MIC [18]	MIC [20]	MIC [21]	also measured
O=C(N[C@H](CO)[C@H](O)c1ccc([N+](=O)[O-])cc1)C(Cl)Cl [CHLORAMPHENICOL]	8 µg/mL (≈ 24.8 µM)	32 µg/mL (≈ 99 µM)	4 µg/mL (≈ 12.4 µM)	8 µg/mL (≈ 24.8 µM)	> 32 µg/mL	8 µg/mL (≈ 24.8 µM)	> 32 µg/mL	4 µg/mL (≈ 12.4 µM)	< 2 µg/mL	< 2 µg/mL	< 2 µg/mL	> 32 µg/mL	> 32 µg/mL	> 32 µg/mL	> 32 µg/mL	> 32 µg/mL	> 32 µg/mL	> 32 µg/mL	2 µg/mL (≈ 6.19 µM)	8 µg/mL (≈ 24.8 µM)	MIC [19]: 32 µg/mL (≈ 99 µM); MIC [22]: > 32 µg/mL; MIC [23]: 2 µg/mL (≈ 6.19 µM); MIC [24]: > 32 µg/mL; MIC [25]: > 32 µg/mL; MIC [26]: 32 µg/mL (≈ 99 µM); MIC [27]: 8 µg/mL (≈ 24.8 µM); MIC [28]: 4 µg/mL (≈ 12.4 µM); MIC [29]: > 32 µg/mL; MIC [30]: < 2 µg/mL
NC[C@H]1O[C@H](O[C@H]2[C@H](O)[C@@H](O[C@H]3O[C@H](CO)[C@@H](O)[C@H](N)[C@H]3O)[C@H](N)C[C@@H]2N)[C@H](O)[C@@H](O)[C@@H]1O [KANAMYCIN]	> 64 µg/mL	8 µg/mL (≈ 16.5 µM)	> 64 µg/mL	8 µg/mL (≈ 16.5 µM)	< 8 µg/mL	< 8 µg/mL	> 64 µg/mL	> 64 µg/mL	> 64 µg/mL	> 64 µg/mL	> 64 µg/mL	> 64 µg/mL	> 64 µg/mL	> 64 µg/mL	< 8 µg/mL	> 64 µg/mL	> 64 µg/mL	< 8 µg/mL	> 64 µg/mL	< 8 µg/mL	MIC [31]: > 64 µg/mL; MIC [22]: > 64 µg/mL; MIC [23]: > 64 µg/mL; MIC [24]: > 64 µg/mL; MIC [25]: < 8 µg/mL; MIC [26]: > 64 µg/mL; MIC [27]: < 8 µg/mL; MIC [28]: > 64 µg/mL; MIC [29]: > 64 µg/mL; MIC [30]: > 64 µg/mL
CN(C)[C@@H]1C(O)=C(C(N)=O)C(=O)[C@@]2(O)C(O)=C3C(=O)c4c(O)cccc4[C@@](C)(O)[C@H]3C[C@@H]12 [TETRACYCLINE]	> 32 µg/mL	32 µg/mL (≈ 72 µM)	16 µg/mL (≈ 36 µM)	4 µg/mL (≈ 9 µM)	> 32 µg/mL	< 4 µg/mL	> 32 µg/mL	4 µg/mL (≈ 9 µM)	< 4 µg/mL	> 32 µg/mL	> 32 µg/mL	> 32 µg/mL	> 32 µg/mL	> 32 µg/mL	32 µg/mL (≈ 72 µM)	32 µg/mL (≈ 72 µM)	32 µg/mL (≈ 72 µM)	> 32 µg/mL	4 µg/mL (≈ 9 µM)	< 4 µg/mL	MIC [32]: > 32 µg/mL; MIC [33]: > 32 µg/mL; MIC [34]: > 32 µg/mL; MIC [35]: > 32 µg/mL; MIC [19]: 8 µg/mL (≈ 18 µM); MIC [22]: > 32 µg/mL; MIC [36]: > 32 µg/mL; MIC [23]: 4 µg/mL (≈ 9 µM); MIC [37]: > 32 µg/mL; MIC [24]: > 32 µg/mL; MIC [25]: > 32 µg/mL; MIC [26]: 32 µg/mL (≈ 72 µM); MIC [38]: 32 µg/mL (≈ 72 µM); MIC [27]: > 32 µg/mL; MIC [28]: 16 µg/mL (≈ 36 µM); MIC [29]: 32 µg/mL (≈ 72 µM); MIC [30]: < 4 µg/mL
